According to ChEMBL document CHEMBL4422637, “Identification of dual role of piperazine-linked phenyl cyclopropyl methanone as positive allosteric modulator of 5-HT2C and negative allosteric modulator of 5-HT2B receptors” (Eur J Med Chem, 2019):
Activity calls are given as the source filed them. No cut-off for these calls is given here.

biological target: T1, 5-hydroxytryptamine receptor 2C (Homo sapiens) (UniProt P28335); assay: Agonist activity at 5HT2C receptor (unknown origin) expressed in HEK293 cells co-expressing NFAT-RE at 10 uM after 6 to 12 hrs by Bright-Glo luciferase reporter gene assay; format: cell-based; settings: not given
T1 sequence (whole entry): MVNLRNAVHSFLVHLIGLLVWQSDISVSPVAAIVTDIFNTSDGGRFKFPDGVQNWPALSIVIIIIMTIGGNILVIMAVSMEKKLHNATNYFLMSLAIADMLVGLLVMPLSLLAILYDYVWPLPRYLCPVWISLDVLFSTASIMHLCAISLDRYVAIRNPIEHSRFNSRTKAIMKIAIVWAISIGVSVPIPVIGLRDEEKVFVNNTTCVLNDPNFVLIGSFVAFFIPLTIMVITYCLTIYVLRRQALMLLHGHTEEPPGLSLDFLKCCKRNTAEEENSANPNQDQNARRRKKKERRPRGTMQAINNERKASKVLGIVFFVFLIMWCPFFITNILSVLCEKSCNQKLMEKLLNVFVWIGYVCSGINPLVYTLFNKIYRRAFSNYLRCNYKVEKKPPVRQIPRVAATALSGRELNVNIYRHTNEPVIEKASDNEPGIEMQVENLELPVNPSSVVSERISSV
In short: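 Primary screen at 5-HT2C in transiently co-transfected HEK293T (receptor plus NFAT-RE luciferase plasmids, 50,000 cells/well). Compounds tested in triplicate at a final 10 µM in HEPES-buffered HBSS pH 7.4 and incubated 6-12 h. Luminescence read within 5 min of Bright-Glo (1 mg/ml final). Signal normalized to the 5-HT maximal response.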

SMILES | Activity
O=C(c1ccc(OCc2ccccc2)cc1)C1CC1 | inactive
O=C(c1ccc(Nc2nc3ccccc3[nH]2)cc1)C1CC1 | inactive
CCCCCc1cn(C(c2ccc(OCc3ccccc3)cc2)C2CC2)nn1 (stereo unspecified) | inactive
O=C(c1ccc(Nc2nc3ccc(F)cc3s2)cc1)C1CC1 | inactive
Nc1cccc2ncn(-c3ccc(C(=O)C4CC4)cc3)c12 | inactive
OCCCCc1cn(C(c2ccc(OCc3ccccc3)cc2)C2CC2)nn1 (stereo unspecified) | inactive
OCc1cn(C(c2ccc(OCc3ccccc3)cc2)C2CC2)nn1 (stereo unspecified) | inactive
OC(c1ccc(-n2cnc3c(NCc4ccccc4)ncnc32)cc1)C1CC1 (stereo unspecified) | inactive
c1ccc(COc2ccc(C(C3CC3)n3cc(-c4ccccc4)nn3)cc2)cc1 (stereo unspecified) | inactive
O=C(c1ccc(N2CCN(Cc3ccc4c(c3)OCO4)CC2)cc1)C1CC1 | inactive
O=C(c1ccc(N2CCN(C(c3ccccc3)c3ccccc3)CC2)cc1)C1CC1 | inactive
O=C(c1ccc(-n2cnc3c(NCc4ccccc4)ncnc32)cc1)C1CC1 | inactive
CCOc1ccc2nc(Nc3ccc(C(=O)C4CC4)cc3)sc2c1 | inactive
Nc1ncnc2c1ncn2-c1ccc(C(O)C2CC2)cc1 (stereo unspecified) | inactive
O=C(c1ccc(-n2cnc3ccccc32)cc1)C1CC1 | inactive
O=C(c1ccc(-n2cnc([N+](=O)[O-])c2)cc1)C1CC1 | inactive

SMILES | Activity
O=C(c1ccc(-n2nnc3ccccc32)cc1)C1CC1 | inactive
C=CCN1CCN(c2ccc(C(=O)C3CC3)cc2)CC1 | inactive
Cc1nc2ccccc2n1-c1ccc(C(=O)C2CC2)cc1 | inactive
O=[N+]([O-])c1cn(-c2ccc(C(O)C3CC3)cc2)cn1 (stereo unspecified) | inactive
CC1(C)O[C@@H]2O[C@H]([C@H]3COC(C)(C)O3)[C@@H](OCc3cn(C(c4ccc(OCc5ccccc5)cc4)C4CC4)nn3)[C@H]2O1 (stereo partly specified) | inactive
Cc1cccc2sc(Nc3ccc(C(=O)C4CC4)cc3)nc12 | inactive
O=C(c1ccc(NCCN2CCN(c3ccc(C(=O)C4CC4)cc3)CC2)cc1)C1CC1 | inactive
OC(c1ccc(-n2cnc3ccccc32)cc1)C1CC1 (stereo unspecified) | inactive
O=C(c1ccc(-n2ccnc2)cc1)C1CC1 | inactive
OC(c1ccc(-n2ccnc2)cc1)C1CC1 (stereo unspecified) | inactive
Nc1ncnc2c1ncn2-c1ccc(C(=O)C2CC2)cc1 | inactive
COc1cc(C(=O)OCc2cn(C(c3ccc(OCc4ccccc4)cc3)C3CC3)nn2)cc(OC)c1OC (stereo unspecified) | inactive
Cc1ccc(S(=O)(=O)NCc2cn(C(c3ccc(OCc4ccccc4)cc3)C3CC3)nn2)cc1 (stereo unspecified) | inactive
O=C(c1ccc(Nc2nc3ccccc3s2)cc1)C1CC1 | inactive
Cc1nc2ccccc2n1-c1ccc(C(O)C2CC2)cc1 (stereo unspecified) | inactive
O=S(=O)(NCc1cn(C(c2ccc(OCc3ccccc3)cc2)C2CC2)nn1)c1ccc(F)cc1 (stereo unspecified) | inactive

biological target: T1, 5-hydroxytryptamine receptor 2C (Homo sapiens); assay: Positive allosteric modulation of 5HT2C receptor (unknown origin) expressed in HEK293 cells co-expressing NFAT-RE assessed as increase in serotonin-induced reponse at 10 uM after 6 to 12 hrs by Bright-Glo luciferase reporter gene assay relative to serotonin; format: cell-based; settings: not given
In short: (§1)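 Transiently co-transfected HEK293T cells expressing 5-HT2A, 5-HT2B or 5-HT2C with NFAT-RE luciferase, 50,000 cells/well. Test compound added first at 10 µM, 1 µM or 100 nM, in triplicate. A 5-HT concentration-response (10 µM to 0.01 nM) followed, then 6-12 h incubation. Bright-Glo luminescence was fitted by non-linear regression, with Emax normalized to 5-HT alone (100%). n=3-4.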

SMILES | Activity
O=C(c1ccc(Nc2nc3ccccc3[nH]2)cc1)C1CC1 | inactive
O=C(c1ccc(Nc2nc3ccc(F)cc3s2)cc1)C1CC1 | inactive
Nc1cccc2ncn(-c3ccc(C(=O)C4CC4)cc3)c12 | inactive
OC(c1ccc(-n2cnc3c(NCc4ccccc4)ncnc32)cc1)C1CC1 (stereo unspecified) | inactive
O=C(c1ccc(N2CCN(Cc3ccc4c(c3)OCO4)CC2)cc1)C1CC1 | inactive
O=C(c1ccc(N2CCN(C(c3ccccc3)c3ccccc3)CC2)cc1)C1CC1 | inactive
O=C(c1ccc(-n2cnc3c(NCc4ccccc4)ncnc32)cc1)C1CC1 | inactive
CCOc1ccc2nc(Nc3ccc(C(=O)C4CC4)cc3)sc2c1 | inactive
Nc1ncnc2c1ncn2-c1ccc(C(O)C2CC2)cc1 (stereo unspecified) | inactive
O=C(c1ccc(-n2cnc3ccccc32)cc1)C1CC1 | inactive
O=C(c1ccc(NCCCn2ccnc2)cc1)C1CC1 | inactive
O=C(c1ccc(-n2cnc([N+](=O)[O-])c2)cc1)C1CC1 | Active
O=C(c1ccc(-n2nnc3ccccc32)cc1)C1CC1 | inactive
C=CCN1CCN(c2ccc(C(=O)C3CC3)cc2)CC1 | inactive
Cc1nc2ccccc2n1-c1ccc(C(=O)C2CC2)cc1 | inactive
O=[N+]([O-])c1cn(-c2ccc(C(O)C3CC3)cc2)cn1 (stereo unspecified) | inactive
Cc1cccc2sc(Nc3ccc(C(=O)C4CC4)cc3)nc12 | inactive
OC(c1ccc(-n2cnc3ccccc32)cc1)C1CC1 (stereo unspecified) | inactive
O=C(c1ccc(-n2ccnc2)cc1)C1CC1 | Active
OC(c1ccc(-n2ccnc2)cc1)C1CC1 (stereo unspecified) | inactive
Nc1ncnc2c1ncn2-c1ccc(C(=O)C2CC2)cc1 | inactive
O=C(c1ccc(Nc2nc3ccccc3s2)cc1)C1CC1 | inactive
Cc1nc2ccccc2n1-c1ccc(C(O)C2CC2)cc1 (stereo unspecified) | inactive

biological target: T2, 5-hydroxytryptamine receptor 2B (Homo sapiens, UniProt P41595); assay: Positive allosteric modulation of 5HT2B receptor (unknown origin) expressed in HEK293 cells co-expressing NFAT-RE assessed as increase in serotonin-induced reponse at 10 uM after 6 to 12 hrs by Bright-Glo luciferase reporter gene assay; format: cell-based; settings: hek293, 10 µM; in short: as §1
T2 sequence (P41595 whole entry): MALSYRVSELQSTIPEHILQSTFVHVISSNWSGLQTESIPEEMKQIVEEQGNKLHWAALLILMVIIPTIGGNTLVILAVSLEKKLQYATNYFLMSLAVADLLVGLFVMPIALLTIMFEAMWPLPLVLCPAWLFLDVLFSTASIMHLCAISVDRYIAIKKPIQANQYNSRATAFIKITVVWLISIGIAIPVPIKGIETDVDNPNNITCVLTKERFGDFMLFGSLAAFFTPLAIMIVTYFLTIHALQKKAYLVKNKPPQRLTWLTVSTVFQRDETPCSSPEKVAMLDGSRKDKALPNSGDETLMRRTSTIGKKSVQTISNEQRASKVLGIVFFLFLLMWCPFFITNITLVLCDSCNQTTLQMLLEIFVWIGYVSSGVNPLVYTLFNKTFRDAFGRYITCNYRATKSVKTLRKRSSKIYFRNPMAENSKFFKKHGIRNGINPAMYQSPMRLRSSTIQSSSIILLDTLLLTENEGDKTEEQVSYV

SMILES | Activity
O=C(c1ccc(-n2cnc([N+](=O)[O-])c2)cc1)C1CC1 | Active
O=C(c1ccc(-n2ccnc2)cc1)C1CC1 | Active

biological target: T1, 5-hydroxytryptamine receptor 2C (Homo sapiens); assay: Positive allosteric modulation of 5HT2C receptor (unknown origin) expressed in HEK293 cells co-expressing NFAT-RE assessed as increase in serotonin-induced reponse at 1 uM after 6 to 12 hrs by Bright-Glo luciferase reporter gene assay relative to serotonin; format: cell-based; settings: not given; in short: as §1

SMILES | Emax
O=C(c1ccc(-n2cnc([N+](=O)[O-])c2)cc1)C1CC1 | 140%
O=C(c1ccc(-n2ccnc2)cc1)C1CC1 | 143%

biological target: 5HT2A receptor (Homo sapiens, UniProt P28223); assay: Positive allosteric modulation of 5HT2A receptor (unknown origin) expressed in HEK293 cells co-expressing NFAT-RE assessed as increase in serotonin-induced reponse at 1 uM after 6 to 12 hrs by Bright-Glo luciferase reporter gene assay relative to serotonin; format: cell-based; settings: HEK293 cells expressing 5HT2A receptor and NFAT-RE reporter; in short: as §1
Sequence (P28223 whole entry): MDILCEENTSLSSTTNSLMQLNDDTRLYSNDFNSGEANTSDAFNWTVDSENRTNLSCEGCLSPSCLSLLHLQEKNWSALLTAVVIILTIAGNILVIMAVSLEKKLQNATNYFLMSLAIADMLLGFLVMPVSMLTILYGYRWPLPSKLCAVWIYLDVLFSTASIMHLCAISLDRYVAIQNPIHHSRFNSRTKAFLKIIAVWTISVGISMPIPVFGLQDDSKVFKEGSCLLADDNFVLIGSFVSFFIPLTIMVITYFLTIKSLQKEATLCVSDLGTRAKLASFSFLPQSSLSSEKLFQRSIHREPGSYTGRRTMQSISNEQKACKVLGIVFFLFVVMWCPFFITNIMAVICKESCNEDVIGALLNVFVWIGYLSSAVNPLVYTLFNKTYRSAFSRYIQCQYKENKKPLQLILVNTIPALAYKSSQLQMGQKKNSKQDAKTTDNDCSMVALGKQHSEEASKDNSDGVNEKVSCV

SMILES | Emax at 1 µM
O=C(c1ccc(-n2cnc([N+](=O)[O-])c2)cc1)C1CC1 | 100%
O=C(c1ccc(-n2ccnc2)cc1)C1CC1 | 96%

biological target: 5HT2B receptor (Homo sapiens, UniProt P41595); assay: Positive allosteric modulation of 5HT2B receptor (unknown origin) expressed in HEK293 cells co-expressing NFAT-RE assessed as increase in serotonin-induced reponse at 1 uM after 6 to 12 hrs by Bright-Glo luciferase reporter gene assay relative to serotonin; format: cell-based; settings: HEK293 cells expressing 5HT2B receptor and NFAT-RE reporter; in short: as §1
Sequence (P41595 whole entry): as the sequence (P41595 whole entry) above

SMILES | Emax at 1 µM
O=C(c1ccc(-n2cnc([N+](=O)[O-])c2)cc1)C1CC1 | 123%
O=C(c1ccc(-n2ccnc2)cc1)C1CC1 | 119%

biological target: T3, 5-hydroxytryptamine receptor 2A (Homo sapiens, UniProt P28223); assay: Agonist activity at 5HT2A receptor (unknown origin) expressed in HEK293 cells co-expressing NFAT-RE after 6 to 12 hrs by Bright-Glo luciferase reporter gene assay; format: cell-based; settings: not given
T3 sequence (P28223 whole entry): as the sequence (P28223 whole entry) above
In short: (§2)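 HEK293T cells transiently co-transfected (PEI) with 0.1 µg/well receptor plasmid (5-HT2A, 5-HT2B or 5-HT2C) plus 0.1 µg/well NFAT-RE luciferase reporter, plated 50,000 cells/well 24 h before treatment. Compounds tested in triplicate from 10 µM down to 0.01 nM in HBSS/20 mM HEPES pH 7.4, incubated 6-12 h. Luminescence read within 5 min of Bright-Glo (1 mg/ml final). RLU fitted by non-linear regression; 5-HT Emax set to 100%.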

SMILES | Activity
O=C(c1ccc(-n2cnc([N+](=O)[O-])c2)cc1)C1CC1 | Not Active
O=C(c1ccc(-n2ccnc2)cc1)C1CC1 | Not Active

tested on: Rattus norvegicus; assay: Induction of anorexia in Sprague-Dawley rat assessed as suppression of food intake at 2 pmol, icv measured after 3 to 6 hrs; format: functional, organism-based; settings: not given
In short: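 Adult SD rats (150-200 g) on a 12 h light/dark cycle at 22 °C, cannulated in the right ventricle. Rats were fasted 4 h with free access to water, then dosed i.c.v. with 2 pmol/rat (2 µL) in aCSF vehicle; lorcaserin 2 pmol/rat served as positive control. Weighed pellets were given 10 min later, and remaining food plus spillage was weighed at 3, 6 and 24 h; n=4.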

SMILES | Activity
C[C@H]1CNCCc2ccc(Cl)cc21 | Active

biological target: T2, 5-hydroxytryptamine receptor 2B; assay: Agonist activity at 5HT2B receptor (unknown origin) expressed in HEK293 cells co-expressing NFAT-RE after 6 to 12 hrs by Bright-Glo luciferase reporter gene assay; format: cell-based; settings: not given; in short: as §2

SMILES | Activity
O=C(c1ccc(-n2cnc([N+](=O)[O-])c2)cc1)C1CC1 | Not Active
O=C(c1ccc(-n2ccnc2)cc1)C1CC1 | Not Active

biological target: T1, 5-hydroxytryptamine receptor 2C (Homo sapiens); assay: Agonist activity at 5HT2C receptor (unknown origin) expressed in HEK293 cells co-expressing NFAT-RE after 6 to 12 hrs by Bright-Glo luciferase reporter gene assay; format: cell-based; settings: not given; in short: as §2

SMILES | Activity
O=C(c1ccc(-n2cnc([N+](=O)[O-])c2)cc1)C1CC1 | inactive
O=C(c1ccc(-n2ccnc2)cc1)C1CC1 | inactive

biological target: T4, 5-hydroxytryptamine receptor 2C (Homo sapiens, UniProt P28335); assay: Positive allosteric modulation of 5HT2C receptor (unknown origin) expressed in HEK293 cells co-expressing NFAT-RE assessed as increase in serotonin-induced reponse after 6 to 12 hrs by Bright-Glo luciferase reporter gene assay; format: cell-based; settings: not given; in short: as §1
T4 sequence (P28335 whole entry): T1 sequence (whole entry)

SMILES | EC50
O=C(c1ccc(-n2cnc([N+](=O)[O-])c2)cc1)C1CC1 | 4.17 nM
O=C(c1ccc(-n2ccnc2)cc1)C1CC1 | 4.27 nM

biological target: T3, 5-hydroxytryptamine receptor 2A; assay: Positive allosteric modulation of 5HT2A receptor (unknown origin) expressed in HEK293 cells co-expressing NFAT-RE assessed as increase in serotonin-induced reponse after 6 to 12 hrs by Bright-Glo luciferase reporter gene assay; format: cell-based; settings: not given; in short: as §1

SMILES | EC50
O=C(c1ccc(-n2cnc([N+](=O)[O-])c2)cc1)C1CC1 | 45.7 nM
O=C(c1ccc(-n2ccnc2)cc1)C1CC1 | 50.1 nM

biological target: T2, 5-hydroxytryptamine receptor 2B; assay: Positive allosteric modulation of 5HT2B receptor (unknown origin) expressed in HEK293 cells co-expressing NFAT-RE assessed as increase in serotonin-induced reponse after 6 to 12 hrs by Bright-Glo luciferase reporter gene assay; format: cell-based; settings: not given; in short: as §1

SMILES | EC50
O=C(c1ccc(-n2cnc([N+](=O)[O-])c2)cc1)C1CC1 | 1.26 nM
O=C(c1ccc(-n2ccnc2)cc1)C1CC1 | 1.26 nM
